Test [1] concerns Pichia kudriavzevii. The experiment in a line: Synergistic antifungal activity against Candida krusei 10153 assessed as potentiation of fluconazole antifungal activity by measuring FICI incubated for 48 hrs in presence of fluconazole by checkerboard microdilution assay. The format is functional. An outline of the steps: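 Checkerboard broth microdilution per CLSI M27-A3 (modified), clinical Candida isolates. 48 h at 35 °C; OD630 read with background subtracted. MIC80 = 80% growth inhibition; FICI ≤0.5 synergy, >4 antagonism.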
In general terms: Dilution methods test growth across graded concentrations, often in twofold steps.

The subject of test [2] is Candida albicans. The experiment in a line: Synergistic antifungal activity against Candida albicans 4108 assessed as fluconazole MIC incubated for 48 hrs in presence of fluconazole by microdilution assay (reference value: fluconazole alone MIC = >[…] ug/ml). In kind it is functional.
Test [3] deals with Candida albicans. The experiment in a line: Inhibition of HDAC in Candida albicans supernatants using Boc-Lys(Ac)-AMC substrate incubated for 18 hrs by fluorescence based assay. Put shortly: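 Fungal whole-cell HDAC assay: C. albicans converted to protoplasts by snailase/mercaptoethanol (37 °C, 3 h), resuspended in PBS; compound 1–100 μM final, 35 °C 12 h, then Boc-Lys(Ac)-AMC 33 μM, 37 °C 6 h. Stopped with trypsin/Nonidet P-40 buffer, 37 °C 2 h; fluorescence Ex 360/Em 460 nm. Inhibition vs control after blank subtraction; three independent experiments.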

Test [4] relates to Candida albicans. The experiment in a line: Synergistic fungicidal activity against Candida albicans 0304103 assessed as potentiation of fluconazole antifungal activity at 32 ug/ml incubated for 48 hrs in presence of 64 ug/ml fluconazole by checkerboard microdilution assay. In kind it is functional, organism-based. The note with it: dose 32.0 µg/ml.

The source of these data is ChEMBL document CHEMBL4706641, “Novel Carboline Fungal Histone Deacetylase (HDAC) Inhibitors for Combinational Treatment of Azole-Resistant Candidiasis” (J Med Chem, 2021).

By MIC80 is commonly meant an inhibitory concentration at the 80% level, which refers to growth in some studies and to a panel of isolates in others.

Calls of active or inactive are those of the source. The rule behind the calls is not given here.

As for `O=C(Cc1ccc(OCCCn2c3c(c4cccc(Cl)c42)CCNC3)cc1)NO`, the “fractional inhibitory concentration index (FICI)” value in test [1] came to 0.25. In addition, the MIC80 in test [2] worked out at 0.25 µg/mL. In addition, the inhibition result in test [3] was “Active”. The result in test [4] was Active.
